Measured values reported in ChEMBL document CHEMBL4177589, “In silico analysis and in vitro evaluation of immunogenic and immunomodulatory properties of promiscuous peptides derived from Leishmania infantum eukaryotic initiation factor” (2017).
Calls of active or inactive are those of the source. The calls are words filed in the database; no cut-off is given here.

Tests used:
Splenocyte = experiment: Induction of cell proliferation in splenocytes isolated from BALB/c mouse infected with Leishmania major MRHO/SU/59/P, zymodeme LV39 assessed as increase in [3H]-thymidine incorporation at 1 to 10 ug/ml […] and measured after 18 hrs by liquid scintillation counter method; type: functional, cell-based
Procedure, shortened: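 Female BALB/c mice were infected subcutaneously with 2×10^6 stationary-phase L. major promastigotes. Splenocytes were taken one month later and plated in triplicate at 2×10^6 cells/mL with peptide at 1, 5 or 10. Cultures ran 96 h at 37°C, 5% CO2, with 3H-thymidine (2 µCi/mL) added for the last 18 h and read by scintillation. The result is Δcpm against medium wells; Δcpm >2000 with SI >2 counted as positive.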

BMDC [1] = experiment: Immunomodulatory activity in LPS stimulated BALB/c mouse bone marrow-derived dendritic cells assessed as increase in IL-12 level at 10 ug/ml after 24 hrs by FACS analysis (reference value: 44%); type: functional
BMDC [2] = experiment: Immunomodulatory activity in LPS stimulated BALB/c mouse bone marrow-derived dendritic cells assessed as increase in IL-10 level at 10 ug/ml after 24 hrs by FACS analysis (reference value: 27%); type: functional
BMDC [3] = experiment: Immunomodulatory activity in LPS stimulated BALB/c mouse bone marrow-derived dendritic cells assessed as increase in IL-4 level at 10 ug/ml after 24 hrs by FACS analysis (reference value: 48%); type: functional
BMDC [4] = experiment: Immunomodulatory activity in […] mouse bone marrow-derived dendritic cells assessed as increase in IL-10 level at 10 ug/ml after 24 hrs by FACS analysis; type: functional, cell-based
BMDC [5] = experiment: Immunomodulatory activity in LPS stimulated BALB/c mouse bone marrow-derived dendritic cells assessed as increase in IFN-gamma level at 10 ug/ml after 24 hrs by FACS analysis (reference value: 20%); type: functional
BMDC [6] = experiment: Immunomodulatory activity in LPS stimulated BALB/c mouse bone marrow-derived dendritic cells assessed as increase in surface CD80 expression at 10 ug/ml after 24 hrs by FACS analysis (reference value: 26%)
BMDC [7] = experiment: Immunomodulatory activity in […] mouse bone marrow-derived dendritic cells assessed as up-regulation of co-stimulatory molecules at 10 ug/ml after 24 hrs by FACS analysis; type: functional, cell-based
BMDC [8] = experiment: Immunomodulatory activity in […] mouse bone marrow-derived dendritic cells assessed as increase in IL-12 level at 10 ug/ml after 24 hrs by FACS analysis; type: functional, cell-based
BMDC [9] = experiment: Immunomodulatory activity in LPS stimulated BALB/c mouse bone marrow-derived dendritic cells assessed as up-regulation of TNF-alpha mRNA expression at 10 ug/ml after 2 to 12 hrs by qPCR analysis; type: functional, cell-based
Procedure, shortened: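 Day-9 BM-DCs (5×10^6 per group) were cultured with peptide for 2, 6 and 12 h, with LPS and medium controls. TNF-α mRNA was measured by RT and semi-quantitative PCR, and products were run on 2% agarose gels. Band densitometry was normalised to β-actin and given as arbitrary units, from three independent experiments.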

BMDC [10] = experiment: Immunomodulatory activity in LPS stimulated BALB/c mouse bone marrow-derived dendritic cells assessed as increase in surface CD86 expression at 10 ug/ml after 24 hrs by FACS analysis (reference value: 58%)

Row | Substance | Activity (Splenocyte) | Activity (BMDC [1]) | also measured
1 | H-FLDDQPGVRPIPSFDDM-OH | Active | inactive | 
2 | H-IQQRAIAPFTRGGDII-OH | Active | 65% | Activity (BMDC [2]): 43%; Activity (BMDC [3]): 64%; Activity (BMDC [4]): Active; Activity (BMDC [5]): 40%; Activity (BMDC [6]): 43%; Activity (BMDC [7]): Active; Activity (BMDC [8]): Active; Activity (BMDC [9]): Active; Activity (BMDC [10]): 77%
3 | H-KPSSIQQRAIAPFTRGG-OH | Active | inactive | 
4 | H-PKDIQVALFSATMPEEVL-OH | Active | inactive | 
5 | H-TRELALQTAEVISRIGE-OH | Active | inactive | 
